# Most compounds without a hit are left out; they make up all but 2.4% or so of the library.
# Neddylation inh: blocks human cullin neddylation | 0.58% of 360,000 active | TR-FRET cullin neddylation, biochemical | inhibition, % at 25 µM | AID 651699 | P61081+Q13564; in the data active = inhibition above about 36%
# TPT1 inh: inhibitors of Candida albicans tRNA 2'-phosphotransferase TPT1. recombinant caTPT1, FP RNA substrate dephosphorylation. inhibition, % at 5 µM. 0.81% of 300,000 active. AID 1962;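 active = inhibition above the mean of all tested compounds plus 3 SD, set per screening campaign, cut at about 24% in these data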;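 also: plate controls were DMSO alone for no effect and ferristatin control at 100 nM for full effect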
# CSN inh: blocks human CSN-mediated cullin deneddylation. Q92905. Purified CSN, SCF-Nedd8-OG deneddylation, fluorescence polarization. inhibition, % at 12.5 µM. 0.38% of 360,000 active;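 active = pattern-corrected inhibition above about 35%, with an unprinted fluorescence ratio check between 0.5 and 1.5, limit read from the data, passing the limit was not always enough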;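 also: 0% = enzyme with substrate and 100% = substrate without enzyme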
#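 Assay system: Purified human Csn5 enzyme expressed in HEK293T cells | Amount: Enzyme 0.24 nM | Measured by: Fluorescence polarization readout | Medium: Tris/NaCl/DTT buffer, pH 7.5 | Compound dosing: One concentration, 12.5 µM, 0.25% DMSO | Times: 90 min incubation of compound, enzyme and substrate at room temperature | Control set: no-enzyme wells high, enzyme-with-substrate wells low | Read-out: % inhibition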
# Rin1-Abl PPI inh: blocks binding of human Rin1 to Abl | TR-FRET Rin1/Abl binding, biochemical | inhibition, % at 7.35 µM | P00519+Q13671 | AID 588664 | 0.4% of 360,000 active; in the data active = inhibition above about 5%, passing the limit was not always enough
# HNF4A DNA FP: change in binding of human HNF4 alpha to DNA; P41235; activity change, % at 10 µM; 0.3% of 360,000 active; HNF4a-FITC DNA binding, fluorescence polarization, 1 h; in the data active = activity change above about 30%, passing the limit was not always enough
# Target sequence (P41235 whole entry, looked up): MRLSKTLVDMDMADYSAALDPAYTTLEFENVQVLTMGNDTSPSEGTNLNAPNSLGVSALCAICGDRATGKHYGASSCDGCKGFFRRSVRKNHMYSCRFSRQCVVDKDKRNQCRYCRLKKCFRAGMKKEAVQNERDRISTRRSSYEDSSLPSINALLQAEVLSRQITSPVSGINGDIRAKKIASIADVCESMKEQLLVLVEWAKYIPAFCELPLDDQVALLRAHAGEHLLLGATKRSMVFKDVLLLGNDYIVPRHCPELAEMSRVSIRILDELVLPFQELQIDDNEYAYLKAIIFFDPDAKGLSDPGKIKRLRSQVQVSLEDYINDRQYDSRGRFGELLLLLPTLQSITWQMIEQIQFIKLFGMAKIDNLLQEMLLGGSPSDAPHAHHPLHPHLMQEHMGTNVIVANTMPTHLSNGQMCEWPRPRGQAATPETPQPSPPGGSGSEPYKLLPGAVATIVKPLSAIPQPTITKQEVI
# Rpn11 inh: inhibitors of human proteasome Rpn11 | AID 588493 | human 26S proteasome, Ub4-pepOG fluorescence polarization; 20S core pre-blocked with epoxomicin | inhibition, % at 20 µM | 0.59% of 360,000 active;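 active = inhibition at 20 µM, scaled to each plate's controls, above about 33%, limit read from the data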
# Rin1-Abl confirm: confirmation of inhibitors of human Rin1-Abl interaction; shares compounds with Rin1-Abl PPI inh; TR-FRET Rin1-Abl binding, purified proteins; inhibition, % at 7.35 µM; 49% of 1,300 active
# GFP quencher: GFP fluorescence interference artifact; inhibitors/quenchers counterscreen; inhibition, % at 6.75 µM; shares compounds with Rin1-Abl PPI inh; 8.5% of 1,300 active;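 also: ABL1-eGFP fusion protein alone without its partner RIN1-SBP; 0% = protein with vehicle and 100% = wells lacking protein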
# The depositor's hits bear a star; . = no result given. Rule as the data show it, unless noted: active = inhibition above about 6.5%; inactive = the rest.
SMILES,Neddylation inh,TPT1 inh,CSN inh,Rin1-Abl PPI inh,HNF4A DNA FP,Rpn11 inh,Rin1-Abl confirm,GFP quencher
Cc1ccc(Cc2c(-c3cccc(Cl)c3)nc3ccc(C)cn23)cc1,22.8,.,11.4,2.1,2.1,13.1,.,.
CN(C)Cc1cc(O)c(CN(C)C)cc1O,39.1*,-18.4,-5.8,13.4*,-2.3,-31.4,2.1,4.3
CC(C)c1ccccc1NC(=O)COC(=O)c1ccc(Cl)c(S(=O)(=O)N2CCCCCC2)c1,-18.2,3.5,-0.3,1.4,-3.4,-18.2,.,.
Cc1ccc(/C=c2\s/c(=C(/C#N)C(=O)N3CCCC3)n(Cc3ccco3)c2=O)s1,-8.4,14.2,13.1,-8.9,1.4,-15.5,.,.
O=C1C(Cl)=C(N2CCCCC2)C(=O)C(Cl)=C1c1cnc(N2CCCCC2)s1,-5.3,.,34.3,4.8,-3.0,-16.3,.,.
CSCC[C@H](NC(=O)c1ccco1)c1nnc2ccccn12,0.6,-2.3,1.8,0.4,-0.4,6.8,.,.
COc1cccc(C(=O)Nc2cccc(SC)c2)c1,0.9,-5.0,1.1,6.3*,-0.7,-1.5,0.2,-0.4
NC(=O)/C(=C\c1ccco1)NC(=O)c1ccco1,5.2,.,-1.3,-0.9,3.4,1.7,.,.
CC(=O)N1N=C(c2ccccc2)CC1c1cn(Cc2ccccc2)c2ccccc12 (stereo not drawn),-13.2,2.1,1.1,1.2,-0.8,5.3,.,.
O=S1(=O)NC2c3ccccc3CC2O1 (stereo not drawn),1.1,-1.7,-4.8,0.2,3.1,-2.1,.,.
Cc1cc(Br)ccc1NC(=O)CSc1nnc(CN2CCOCC2)n1C,-0.5,0.0,3.5,10.0*,1.6,3.4,5.9,0.5
S=C(NCc1ccc2c(c1)OCO2)NC1CCN(Cc2ccccc2)CC1,9.9,-0.9,5.7,10.4*,1.3,-6.7,11.0*,1.1
CC(=O)OCCN(CCCn1c(-c2ccncc2)nc2ccccc21)c1nc(CN2CCCCC2)cs1,12.8,3.0,-0.3,8.4*,-2.0,-3.4,2.0,-0.3
O=C(N/N=C/c1cccnc1)c1cc(O)c(O)c(O)c1,-24.8,-2.3,3.4,62.0*,-4.0,-9.1,73.9*,21.5*
O=c1[nH]cc(N=Cc2cc([N+](=O)[O-])ccc2O)c(=O)[nH]1,.,0.7,.,.,.,.,.,.
C(=C\c1ccccc1)/CN1CCN(C(c2nnnn2C2CCCC2)C2CC2)CC1 (stereo not drawn),1.0,.,-0.7,-1.7,0.2,5.7,.,.
CNCc1ccccc1Sc1ccc(O)c(O)c1,-5.7,-1.3,-2.4,11.9*,-4.0,-12.7,6.4*,0.4
CCN(CC)c1ccc(C=NN2CCCCCC2)cc1,18.1,.,0.8,32.8*,4.1,7.7,-2.1,0.6
C/C(=N/NC(=O)c1nnn(-c2nonc2N)c1COc1ccccc1)c1ccc(O)cc1,25.1,2.0,0.7,1.9,1.4,13.1,.,.
COc1ccc(-c2noc(CNC(=O)c3ccc4c(c3)OCO4)n2)cc1OC,-1.7,-0.5,-3.3,-2.5,0.8,-10.4,.,.
COc1cc(NC(=O)Cc2ccccc2)c(C(=O)O)cc1OC,2.6,-0.1,6.3,3.5,2.9,2.6,.,.
Cc1cccc(NC(=O)[C@@H](CC(C)C)NC(=O)[C@@H]2Cc3ccccc3CN2)c1,3.2,-1.1,2.4,29.5*,6.2,-1.7,2.2,1.1
CCCCNC(=S)N/N=C/c1ccc(C)s1,4.1,-3.1,7.4,1.7,0.2,-6.2,.,.
Cc1ccc2c(c1)c(=O)c1c3n2CCN(C(=O)CCl)C3CC1 (stereo not drawn),11.7,-21.1,21.6,9.4*,-8.5,-14.0,2.0,4.7
COc1ccc(OC)c(NC(=O)CC2C(=O)NCCN2C(=O)Nc2cccc(Cl)c2)c1 (stereo not drawn),1.6,0.9,-4.7,9.2*,3.1,-5.7,13.5*,1.1

# Screens (PubChem BioAssay)
